Measured values collected from several papers.
Lines come from different studies, so protocols differ.

O=C1C=C2NCCc3c[nH]c(c32)C1=O
IC50 (Babesia divergens; parasite growth, SYBR Green; 60 h, blood stage): 10000 nM

CN(C)c1ccc(-c2c(C(N)=O)c(N)n(N)c(=O)c2C#N)cc1
inhibition zone (Enterobacter cloacae; microbial growth, well diffusion; ATCC23355; 500 µg/mL): 17 mm

CN(Cc1ccc(C2(C(F)(F)F)CC2)cc1)Cc1cccc2ccccc12
inhibition zone (Trichophyton mentagrophytes; microbial growth, disc diffusion; ATCC18748; 0.256 µg/mL, 72 h): ≥ 55 mm

CN(C)c1ccc(-c2c(C(N)=S)c(N)n(N)c(=O)c2C#N)cc1
inhibition zone (Enterobacter cloacae; microbial growth, well diffusion; ATCC23355; 500 µg/mL): 14 mm

Cn1cc2c3c1C(=O)C(NCCc1ccc(O)cc1)=CC3=NCC2
IC50 (Babesia divergens; parasite growth, SYBR Green; 60 h, blood stage): 1000 nM

CN(Cc1ccc(C(C)(C)C)cc1)Cc1cccc2ccccc12
inhibition zone (Trichophyton mentagrophytes; microbial growth, disc diffusion; ATCC18748; 0.002 µg/mL, 72 h): 27.8 mm

CC(=O)Oc1ccc(-c2c(C(N)=O)c(N)n(N)c(=O)c2C#N)cc1
inhibition zone (Enterobacter cloacae; microbial growth, well diffusion; ATCC23355; 500 µg/mL): 12 mm

COC(CNC1=CC2=NCCc3c[nH]c(c32)C1=O)c1c[nH]c2ccccc12 (stereo not drawn)
IC50 (Babesia divergens; parasite growth, SYBR Green; 60 h, blood stage): 578 nM

O=C1C(Br)=C(Br)C(=O)c2ccccc21
MIC (Trichophyton mentagrophytes; microbial growth, broth dilution; ATCC9533; 96 h): < 1.56 µg/mL
